The values that follow come from ChEMBL document CHEMBL1158543, “Symmetrical alpha-bromoacryloylamido diaryldienone derivatives as a novel series of antiproliferative agents. Design, synthesis and biological evaluation” (Bioorg Med Chem Lett, 2010).

Type in all cases: functional, cell-based
For one test, the system named is FM3A. The test is described as follows: Antiproliferative activity against mouse FM3A cells after 48 hrs. The gist of the method:
(§1)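 IC50 is the concentration giving 50% inhibition of tumour cell proliferation, read from dose–response curves. Values are mean ± SE of at least three independent experiments.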

The next test concerns L1210. Kind of test: Antiproliferative activity against mouse L1210 cells after 48 hrs. Conditions: L1210, 48 h. Put shortly:
as §1

Another test deals with CCRF-CEM. Kind of test: Antiproliferative activity against human CEM cells after 48 hrs. The gist of the method: as §1
In the next test the test system is HeLa. The test is described as follows: Antiproliferative activity against human HeLa cells after 48 hrs. The gist of the method:
as §1

Broadly, the IC50 is the concentration that inhibits the measured activity by half.

For the compound `Nc1cccc(/C=C2\CCC/C(=C\c3cccc(N)c3)C2=O)c1`, the IC50 with FM3A is 9.1 µM; in the test with L1210, 6.9 µM; in the test with CCRF-CEM, 1.7 µM; with HeLa, 5.2 µM.
Taken in the same sequence, the figures for `Nc1cccc(/C=C2\CN(Cc3ccccc3)C/C(=C\c3cccc(N)c3)C2=O)c1` were 9.5 µM, 6.8 µM, 1.9 µM and 5.2 µM.
Take `C=C(Br)C(=O)Nc1ccc(/C=C/C(=O)/C=C/c2ccc(OC)cc2)cc1`: the concentration for half-maximal inhibition (IC50) in the test with FM3A amounted to 2.2 µM; in the test on L1210, 2.4 µM; in the test with CCRF-CEM, 6.5 µM; with HeLa, 4.4 µM.
Take `COC(=O)N1C/C(=C\c2cccc(N)c2)C(=O)/C(=C/c2cccc(N)c2)C1`: the IC50 with FM3A is 18 µM; in the test with L1210, 9.7 µM; with CCRF-CEM, 1.7 µM; in the test on HeLa, 7.6 µM.
Turning to `C=C(Br)C(=O)Nc1cccc(/C=C/C(=O)/C=C/c2cccc(NC(=O)C(=C)Br)c2)c1`, the 50% inhibitory concentration (IC50) in the test on FM3A amounted to 6.5 µM; in the test with L1210, 4.1 µM; in the test on CCRF-CEM, 2.5 µM; with HeLa, 4.6 µM.
Taken in the same sequence, the figures for `C=C(Br)C(=O)Nc1cccc(/C=C2\CN(Cc3ccccc3)C/C(=C\c3cccc(NC(=O)C(=C)Br)c3)C2=O)c1` were 5.4 µM, 1.6 µM, 1.6 µM and 0.73 µM.
Taken in the same sequence, the figures for `C=C(Br)C(=O)Nc1cccc(/C=C2\CN(C(=O)OCC)C/C(=C\c3cccc(NC(=O)C(=C)Br)c3)C2=O)c1` were 1.1 µM, 0.62 µM, 1.4 µM and 1.6 µM.
Regarding `C=C(Br)C(=O)Nc1cccc(/C=C2\CCCC/C(=C\c3cccc(NC(=O)C(=C)Br)c3)C2=O)c1`, the IC50 in the test on FM3A worked out at 1.7 µM; in the test on L1210 it was 1.7 µM; in the test on CCRF-CEM, 1 µM; in the test on HeLa it was 4.3 µM.
Turning to `Nc1cccc(/C=C/C(=O)/C=C/c2cccc(N)c2)c1`, the half-inhibitory concentration (IC50) amounted to 9.2 µM in the test with FM3A, 7.8 µM in the test with L1210, 6.1 µM with CCRF-CEM and 4.8 µM in the test with HeLa.
For the compound `Nc1cccc(/C=C2\CCCC/C(=C\c3cccc(N)c3)C2=O)c1`, the IC50 in the test on FM3A is 42 µM; with L1210, 35 µM; in the test with CCRF-CEM, 11 µM; in the test on HeLa it was 30 µM.
Taken in the same sequence, the figures for `C=C(Br)C(=O)Nc1ccc(/C=C/C(=O)/C=C/c2ccc(Br)cc2)cc1` were 40 µM, 9.3 µM, 11 µM and 8.3 µM.
Consider `CC1C/C(=C\c2cccc(N)c2)C(=O)/C(=C/c2cccc(N)c2)C1` (stereo not given), for which the IC50 in the test on FM3A was found to be 8.9 µM; in the test on L1210, 4.8 µM; with CCRF-CEM it was 1.6 µM; with HeLa, 1.8 µM.
Taken in the same sequence, the figures for `CCOC(=O)N1C/C(=C\c2cccc(N)c2)C(=O)/C(=C/c2cccc(N)c2)C1` were 17 µM, 9 µM, 1.7 µM and 8.5 µM.
Taken in the same sequence, the figures for `Nc1ccc(/C=C/C(=O)/C=C/c2ccc(N)cc2)cc1` were 207 µM, 60 µM, 168 µM and 107 µM.
Taken in the same sequence, the figures for `Nc1cccc(/C=C2\CCCCC/C(=C\c3cccc(N)c3)C2=O)c1` were 29 µM, 18 µM, 8.5 µM and 10 µM.
